Laboratory results from ChEMBL document CHEMBL2331506, “Design, synthesis, antiviral and cytostatic evaluation of novel isoxazolidine nucleotide analogues with a carbamoyl linker” (Bioorg Med Chem, 2013).
Activity calls are given as the source filed them. The rule behind the calls is not given here.

Experiments:
MDCK = assay: Cytotoxicity against dog MDCK cells assessed as alteration of cell morphology up to 100 uM by microscopic analysis; type: cell-based, Canis lupus familiaris
How it was run: (§1)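 Uninfected host-cell cultures were exposed to compound and examined by microscopy. Cytotoxicity was expressed as the minimum cytotoxic concentration (MCC) causing a microscopically detectable alteration of normal cell morphology.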

[1] = Cytotoxicity against cat CRFK cells assessed as alteration of cell morphology up to 100 uM by microscopic analysis; type: cell-based, Felis catus; how it was run: as §1
Vero = assay: Cytotoxicity against african green monkey Vero cells assessed as alteration of cell morphology up to 100 uM by microscopic analysis; type: cell-based; settings: chlorocebus sabaeus; how it was run: as §1
HeLa = assay: Cytotoxicity against human HeLa cells assessed as alteration of cell morphology up to 100 uM by microscopic analysis; type: cell-based; how it was run: as §1
HEL = assay: Cytotoxicity against human HEL cells assessed as alteration of cell morphology up to 100 uM by microscopic analysis; type: cell-based; how it was run: as §1
[2] = tested on: Human immunodeficiency virus 2; assay: Antiviral activity against Human immunodeficiency virus 2 ROD infected in human CEM cells assessed as reduction of virus-induced giant cell formation at 250 uM after 4 to 5 days; type: functional, organism-based; settings: CCRF-CEM
How it was run: (§2)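 CEM cells at 3 × 10^5 cells/mL were infected with HIV at 100 CCID50 per mL in the presence of compound dilutions. They were held 4–5 days at 37 °C in humidified CO2. Syncytium (giant cell) formation was scored microscopically, and EC50 was taken as the concentration inhibiting giant cell formation by 50%.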

[3] = tested on: Human immunodeficiency virus 1; assay: Antiviral activity against Human immunodeficiency virus 1 3B infected in human CEM cells assessed as reduction of virus-induced giant cell formation at 250 uM after 4 to 5 days; type: functional, organism-based; settings: CCRF-CEM; how it was run: as §2
Feline coronavirus = assay: Antiviral activity against Feline coronavirus infected in cat CRFK cells assessed as reduction of virus-induced cytopathogenicity at 250 uM; type: functional, organism-based
Felid alphaherpesvirus 1 = assay: Antiviral activity against Feline herpes virus infected in cat CRFK cells assessed as reduction of virus-induced cytopathogenicity at 250 uM; type: functional, organism-based
Influenza B virus = assay: Antiviral activity against Influenza B virus infected in dog MDCK cells assessed as reduction of virus-induced cytopathogenicity at 250 uM; type: functional, organism-based
How it was run: (§3)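 Confluent cell monolayers were infected with 100 CCID50 of virus while exposed to varying compound concentrations. Cytopathicity was scored once it was complete in untreated infected controls. EC50 was taken as the concentration that reduced virus-induced cytopathogenicity by 50%.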

Influenza A virus [4] = assay: Antiviral activity against Influenza A virus H3N2 infected in dog MDCK cells assessed as reduction of virus-induced cytopathogenicity at 250 uM; type: functional, organism-based; how it was run: as §3
Influenza A virus [5] = assay: Antiviral activity against Influenza A virus H1N1 infected in dog MDCK cells assessed as reduction of virus-induced cytopathogenicity at 250 uM; type: functional, organism-based; how it was run: as §3
Punta Toro virus = assay: Antiviral activity against Punta Toro virus infected in african green monkey Vero cells assessed as reduction of virus-induced cytopathogenicity at 250 uM; type: functional, organism-based
How it was run: (§4)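 Confluent monolayers (HEL fibroblasts, Vero, or HeLa cells as listed) were infected with 100 CCID50 of virus in the presence of varying compound concentrations. Virus-induced cytopathicity or plaque formation was scored once cytopathicity was complete in untreated infected controls. EC50 was taken as the concentration reducing cytopathogenicity or plaque formation by 50%.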

Sindbis virus = assay: Antiviral activity against Sindbis virus infected in african green monkey Vero cells assessed as reduction of virus-induced cytopathogenicity at 250 uM; type: functional, organism-based; how it was run: as §4
Coxsackievirus B4 = assay: Antiviral activity against Coxsackievirus B4 infected in african green monkey Vero cells assessed as reduction of virus-induced cytopathogenicity at 250 uM; type: functional, organism-based; how it was run: as §4
[6] = tested on: Mammalian orthoreovirus 1; assay: Antiviral activity against Reovirus 1 infected in african green monkey Vero cells assessed as reduction of virus-induced cytopathogenicity at 250 uM; type: functional, organism-based; how it was run: as §4
Human respirovirus 3 = assay: Antiviral activity against Parainfluenza virus 3 infected in african green monkey Vero cells assessed as reduction of virus-induced cytopathogenicity at 250 uM; type: functional, organism-based; how it was run: as §4
[7] = tested on: Respiratory syncytial virus; assay: Antiviral activity against Respiratory syncytial virus long infected in human HeLa cells assessed as reduction of virus-induced cytopathogenicity at 250 uM; type: functional, organism-based; how it was run: as §4
[8] = tested on: Vesicular stomatitis virus; assay: Antiviral activity against Vesicular stomatitis virus infected in human HeLa cells assessed as reduction of virus-induced cytopathogenicity at 250 uM; type: functional, organism-based; how it was run: as §3
Human alphaherpesvirus 1 [9] = assay: Antiviral activity against thymidine kinase-deficient, ACV-resistant Herpes simplex virus 1 KOS infected in human HEL cells assessed as reduction of virus-induced cytopathogenicity at 250 uM; type: functional, organism-based; how it was run: as §3
[10] = tested on: Vesicular stomatitis virus; assay: Antiviral activity against Vesicular stomatitis virus infected in human HEL cells assessed as reduction of virus-induced cytopathogenicity at 250 uM; type: functional, organism-based; how it was run: as §3
Human alphaherpesvirus 2 = assay: Antiviral activity against Herpes simplex virus 2 G infected in human HEL cells assessed as reduction of virus-induced cytopathogenicity at 250 uM; type: functional, organism-based; settings: strain G; how it was run: as §4
Human alphaherpesvirus 1 [11] = assay: Antiviral activity against Herpes simplex virus 1 KOS infected in human HEL cells assessed as reduction of virus-induced cytopathogenicity at 250 uM; type: functional, organism-based; how it was run: as §4

SMILES	Activity (MDCK)	Activity [1]	Activity (Vero)	Activity (HeLa)	Activity (HEL)	inhibition [2]	inhibition [3]	inhibition (Feline coronavirus)	inhibition (Felid alphaherpesvirus 1)	inhibition (Influenza B virus)	inhibition (Influenza A virus [4])	inhibition (Influenza A virus [5])	inhibition (Punta Toro virus)	inhibition (Sindbis virus)	inhibition (Coxsackievirus B4)	inhibition [6]	inhibition (Human respirovirus 3)	inhibition [7]	inhibition [8]	inhibition (Human alphaherpesvirus 1 [9])	also measured
CCOP(=O)(OCC)[C@H]1C[C@H](C(=O)Nc2cccc(C(C)=O)c2)ON1C (mixture of isomers)	Non-toxic	Non-toxic	Non-toxic	Non-toxic	Non-toxic	inactive	inactive	inactive	inactive	inactive	inactive	inactive	inactive	inactive	inactive	inactive	inactive	inactive	inactive	inactive	inhibition [10]: inactive; inhibition (Human alphaherpesvirus 2): inactive; inhibition (Human alphaherpesvirus 1 [11]): inactive
CCOP(=O)(OCC)[C@@H]1C[C@H](C(=O)Nc2ccc(C#N)cc2)ON1C (mixture of isomers)	Non-toxic	Non-toxic	Non-toxic	Non-toxic	Non-toxic	inactive	inactive	inactive	inactive	inactive	inactive	inactive	inactive	inactive	inactive	inactive	inactive	inactive	inactive	inactive	inhibition [10]: inactive; inhibition (Human alphaherpesvirus 2): inactive; inhibition (Human alphaherpesvirus 1 [11]): inactive
CCOP(=O)(OCC)[C@@H]1C[C@H](C(=O)Nc2ccccc2C(C)=O)ON1C (mixture of isomers)	Non-toxic	Non-toxic	Non-toxic	Non-toxic	Non-toxic	inactive	inactive	inactive	inactive	inactive	inactive	inactive	inactive	inactive	inactive	inactive	inactive	inactive	inactive	inactive	inhibition [10]: inactive; inhibition (Human alphaherpesvirus 2): inactive; inhibition (Human alphaherpesvirus 1 [11]): inactive
CCOP(=O)(OCC)[C@@H]1C[C@H](C(=O)Nc2ccc(F)cc2)ON1C (mixture of isomers)	Non-toxic	Non-toxic	Non-toxic	Non-toxic	Non-toxic	inactive	inactive	inactive	inactive	inactive	inactive	inactive	inactive	inactive	inactive	inactive	inactive	inactive	inactive	inactive	inhibition [10]: inactive; inhibition (Human alphaherpesvirus 2): inactive; inhibition (Human alphaherpesvirus 1 [11]): inactive
CCOc1ccc(NC(=O)[C@H]2C[C@H](P(=O)(OCC)OCC)N(C)O2)cc1 (mixture of isomers)	Non-toxic	Non-toxic	Non-toxic	Non-toxic	Non-toxic	inactive	inactive	inactive	inactive	inactive	inactive	inactive	inactive	inactive	inactive	inactive	inactive	inactive	inactive	inactive	inhibition [10]: inactive; inhibition (Human alphaherpesvirus 2): inactive; inhibition (Human alphaherpesvirus 1 [11]): inactive
CCOP(=O)(OCC)[C@@H]1C[C@H](C(=O)Nc2cc(OC)c(OC)cc2C#N)ON1C (mixture of isomers)	Non-toxic	Non-toxic	Non-toxic	Non-toxic	Non-toxic	inactive	inactive	inactive	inactive	inactive	inactive	inactive	inactive	inactive	inactive	inactive	inactive	inactive	inactive	inactive	inhibition [10]: inactive; inhibition (Human alphaherpesvirus 2): inactive; inhibition (Human alphaherpesvirus 1 [11]): inactive
CCOP(=O)(OCC)[C@H]1C[C@H](C(=O)Nc2ccc(OC)c(OC)c2)ON1C (mixture of isomers)	Non-toxic	Non-toxic	Non-toxic	Non-toxic	Non-toxic	inactive	inactive	inactive	inactive	inactive	inactive	inactive	inactive	inactive	inactive	inactive	inactive	inactive	inactive	inactive	inhibition [10]: inactive; inhibition (Human alphaherpesvirus 2): inactive; inhibition (Human alphaherpesvirus 1 [11]): inactive
